{"data": "Results collected from several papers", "cell line": "NCI-H1299", "observed": "cell growth or viability", "note": "Protocols differ between the studies behind these lines."}
{"SMILES": "COc1ccccc1C#CCNCC(O)COc1cccc2[nH]c3ccccc3c12 (centres unmarked)", "assay": "CCK-8", "setting": "72 h", "endpoint": "IC50", "value": "> 100 µM"}
{"SMILES": "COc1cc2c(Nc3ccc(NC(=O)c4ccccc4)cc3)ncnc2cc1OCCCN1CCOCC1", "assay": "MTS", "setting": "72 h", "endpoint": "IC50", "value": "0.7 µM"}
{"SMILES": "COc1ccc(-c2ccc(/C(C)=N/O)c(O)c2Cl)cc1C", "assay": "MTT", "setting": "30 µM, 48 h", "endpoint": "viability", "value": "76%"}
{"SMILES": "COc1ccccc1OCCN1CCOC(COc2cccc3[nH]c4ccccc4c23)C1 (centres unmarked)", "assay": "CCK-8", "setting": "72 h", "endpoint": "IC50", "value": "> 100 µM"}
{"SMILES": "Cc1c(-c2cccc(C(F)(F)F)c2)sc2[nH]c(=O)n([C@H](C)c3cccc4ccccc34)c(=O)c12", "setting": "10 µM", "endpoint": "inhibition", "value": "> 80%"}
{"SMILES": "CN1C[C@H](C(=O)N[C@]2(C)O[C@@]3(O)[C@@H]4CCCN4C(=O)[C@H](Cc4ccccc4)N3C2=O)C[C@@H]2c3cccc4[nH]cc(c34)C[C@H]21", "assay": "MTT", "setting": "72 h", "endpoint": "EC50", "value": "70 µM"}
{"SMILES": "COc1cccc(-c2ccc(/C(C)=N/O)c(O)c2Cl)c1", "assay": "MTT", "setting": "30 µM, 48 h", "endpoint": "viability", "value": "90%"}
{"SMILES": "Cc1cc2c(cc1N1C(=O)c3cccc4c(CCCO)ccc(c34)C1=O)n(C)c(=O)n2C (racemic)", "assay": "resazurin", "endpoint": "GI50", "value": "> 10 µM"}
{"SMILES": "CCCc1ccc(OCC(O)CNC/C=C/c2ccccc2OC)cc1 (centres unmarked)", "assay": "CCK-8", "setting": "72 h", "endpoint": "IC50", "value": "11.4 µM"}
{"SMILES": "C/C(=N\\O)c1ccc(-c2cccc(C#N)c2)c(Cl)c1O", "assay": "MTT", "setting": "30 µM, 48 h", "endpoint": "viability", "value": "82%"}
{"SMILES": "C=C(c1ccc(C(=O)O)cc1)c1cc2c(cc1C)C(C)(C)CCC2(C)C", "assay": "MTT", "setting": "72 h", "endpoint": "EC50", "value": "44 µM"}
